Experimental data as given in ChEMBL document CHEMBL1132108, “Design, synthesis, and activity of a series of pyrrolidine-3-carboxylic acid-based, highly specific, orally active ET(B) antagonists containing a diphenylmethylamine acetamide side chain” (J Med Chem, 1999).

Columns and labels:
Endothelin-1 receptor = molecular target: T1, Endothelin-1 receptor (Homo sapiens, UniProt P25101); assay: Binding ability determined by the displacement of [125I]ET1 from the human endothelin A receptor
T1 sequence (P25101 whole entry): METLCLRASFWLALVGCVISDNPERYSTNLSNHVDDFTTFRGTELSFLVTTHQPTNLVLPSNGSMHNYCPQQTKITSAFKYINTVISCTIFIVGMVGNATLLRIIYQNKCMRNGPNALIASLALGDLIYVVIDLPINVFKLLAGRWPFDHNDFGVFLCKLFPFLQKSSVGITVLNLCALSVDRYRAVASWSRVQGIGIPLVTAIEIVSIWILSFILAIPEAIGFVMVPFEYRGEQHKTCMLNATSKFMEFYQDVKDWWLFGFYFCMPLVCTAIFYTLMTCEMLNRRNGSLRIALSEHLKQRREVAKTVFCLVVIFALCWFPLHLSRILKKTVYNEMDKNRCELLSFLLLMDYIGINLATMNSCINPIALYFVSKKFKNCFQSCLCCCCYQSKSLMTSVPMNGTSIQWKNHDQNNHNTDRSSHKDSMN

[1] = molecular target: Endothelin receptor, ET-A/ET-B (Homo sapiens) (UniProt P24530+P25101); assay: Ratio of binding affinity towards human endothelin receptor type A to human endothelin receptor type B (hETA to hETB); assay type: protein assay
[2] = molecular target: T2, Endothelin receptor type B (Homo sapiens, UniProt P24530); assay: Binding ability determined by the displacement of [125 I]ET-3 from the human Endothelin B receptor
T2 sequence (P24530 whole entry): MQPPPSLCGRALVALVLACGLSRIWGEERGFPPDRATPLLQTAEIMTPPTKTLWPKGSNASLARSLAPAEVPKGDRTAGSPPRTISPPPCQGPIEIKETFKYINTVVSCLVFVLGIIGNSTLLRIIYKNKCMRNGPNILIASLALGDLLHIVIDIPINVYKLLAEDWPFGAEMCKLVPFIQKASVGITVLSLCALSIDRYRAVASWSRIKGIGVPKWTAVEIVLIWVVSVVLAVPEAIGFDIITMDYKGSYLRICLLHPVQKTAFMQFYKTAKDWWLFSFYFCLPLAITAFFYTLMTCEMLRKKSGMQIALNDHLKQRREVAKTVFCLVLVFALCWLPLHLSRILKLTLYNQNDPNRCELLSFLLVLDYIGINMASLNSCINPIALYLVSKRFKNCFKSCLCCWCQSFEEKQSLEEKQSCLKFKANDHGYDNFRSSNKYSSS

[3] = Half life (5 mg/kg) when administered intravenously; assay type: ADME, organism-based; details: in vivo, iv
Summary of the method: (§1)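 Rats dosed at 5 mg/kg by intravenous injection and by oral gavage. Time course of plasma drug levels compared between the two routes to give half-life and AUC0-∞. Oral bioavailability F is calculated from the two routes.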

[4] = Total drug exposure (5 mg/kg) when administered orally; assay type: ADME, organism-based; details: in vivo, po; summary of the method: as §1
[5] = Total drug exposure (5 mg/kg) when administered intravenously; assay type: ADME, organism-based; details: in vivo, iv; summary of the method: as §1
[6] = Half life (5 mg/kg) when administered orally; assay type: ADME, organism-based; details: in vivo, po; summary of the method: as §1
[7] = Oral bioavailability; assay type: ADME, organism-based; details: eutheria, in vivo; summary of the method: as §1

SMILES	IC50 (Endothelin-1 receptor) [nM]	Ratio [1]	IC50 [2] [nM]	half-life [3] [h]	AUC [4] [ng·h/mL]	AUC [5] [ng·h/mL]	half-life [6] [h]	bioavailability [7] [%]
CCCC(NC(=O)CN1C[C@H](c2ccc3c(c2)OCO3)[C@@H](C(=O)O)[C@@H]1c1ccc(OC)cc1)c1ccccc1 (stereo partly specified)	3.7	0.51	7.3					
COc1ccc([C@H]2[C@H](C(=O)O)[C@@H](c3ccc4c(c3)OCO4)CN2CC(=O)NC(C)c2ccccc2)cc1 (stereo partly specified)	5.5	0.28	20					
CCC(NC(=O)CN1C[C@H](c2ccc3c(c2)OCO3)[C@@H](C(=O)O)[C@@H]1c1ccc(OC)cc1)c1ccccc1 (stereo partly specified)	1	0.38	2.6					
COc1ccc([C@H]2[C@H](C(=O)O)[C@@H](c3ccc4c(c3)OCO4)CN2CC(=O)NC(CC(C)C)c2ccccc2)cc1 (stereo partly specified)	13.6	4	3.4					
COc1ccc([C@H]2[C@H](C(=O)O)[C@@H](c3ccc4c(c3)OCO4)CN2CC(=O)NC(Cc2ccccc2)c2ccccc2)cc1 (stereo partly specified)	3.9	0.08	47					
COc1ccc([C@H]2[C@H](C(=O)O)[C@@H](c3ccc4c(c3)OCO4)CN2CC(=O)NC(c2ccccc2)C(C)(C)C)cc1 (stereo partly specified)	8.8	9.36	0.94					
COc1ccc([C@H]2[C@H](C(=O)O)[C@@H](c3ccc4c(c3)OCO4)CN2CC(=O)NC(CC(C)(C)C)c2ccccc2)cc1 (stereo partly specified)	131	26.2	5					
COc1ccc([C@H]2[C@H](C(=O)O)[C@@H](c3ccc4c(c3)OCO4)CN2CC(=O)NC(c2ccccc2)C(C)C)cc1 (stereo partly specified)	0.7	0.33	2.1					
CC(C)OCCOc1ccc([C@H]2[C@H](C(=O)O)[C@@H](c3ccc4c(c3)OCO4)CN2CC(=O)NC(c2ccccc2)C(C)(C)C)cc1 (stereo partly specified)	322	454	0.71					
COc1ccc([C@H]2[C@H](C(=O)O)[C@@H](c3ccc4c(c3)OCO4)CN2CC(=O)NC(c2ccccc2)(c2ccccc2)c2ccccc2)cc1	432	0.58	744					
COc1ccc([C@H]2[C@H](C(=O)O)[C@@H](c3ccc4c(c3)OCO4)CN2CC(=O)NC(C)c2ccccc2C)cc1 (stereo partly specified)	16	0.89	18					
CCCCC(NC(=O)CN1C[C@H](c2ccc3c(c2)OCO3)[C@@H](C(=O)O)[C@@H]1c1ccc(OC)cc1)c1ccccc1 (stereo partly specified)	1.6	0.32	5					
CCC(CC)C(NC(=O)CN1C[C@H](c2ccc3c(c2)OCO3)[C@@H](C(=O)O)[C@@H]1c1ccc(OC)cc1)c1ccccc1 (stereo partly specified)	2.5	2.27	1.1					
COc1ccc([C@H]2[C@H](C(=O)O)[C@@H](c3ccc4c(c3)OCO4)CN2CC(=O)NC2c3ccccc3-c3ccccc32)cc1	1230	2.05	600					
COc1ccc([C@H]2[C@H](C(=O)O)[C@@H](c3ccc4c(c3)OCO4)CN2CC(=O)NC(c2ccccc2)c2ccccc2)cc1	45.9	5.67	8.1					
COc1ccc([C@H]2[C@H](C(=O)O)[C@@H](c3ccc4c(c3)OCO4)CN2CC(=O)NCC(c2ccccc2)c2ccccc2)cc1	199	1.84	108					

The remaining lines, values ahead:

IC50 (Endothelin-1 receptor) [nM]	Ratio [1]	IC50 [2] [nM]	half-life [3] [h]	AUC [4] [ng·h/mL]	AUC [5] [ng·h/mL]	half-life [6] [h]	bioavailability [7] [%]	SMILES
	16000							COCCOc1ccc([C@H]2[C@H](C(=O)O)[C@@H](c3ccc4c(c3)OCO4)CN2CC(=O)NC(c2ccccc2C)c2ccccc2C)cc1 (stereo in doubt; form 2)
20600		1.7						COCCOc1ccc([C@H]2[C@H](C(=O)O)[C@@H](c3ccc4c(c3)OCO4)CN2CC(=O)NC(c2ccccc2C)c2ccccc2C)cc1 (stereo in doubt; form 1) [listing 1 of 2 here]
51700		1.9	1.8	730	3030	4.8	24	Cc1ccccc1C(NC(=O)CN1C[C@H](c2ccc3c(c2)OCO3)[C@@H](C(=O)O)[C@@H]1c1ccc(OCCOC(C)C)cc1)c1ccccc1C.O=C(O)C(F)(F)F (stereo in doubt; form 1)
	12100							COCCOc1ccc([C@H]2[C@H](C(=O)O)[C@@H](c3ccc4c(c3)OCO4)CN2CC(=O)NC(c2ccccc2C)c2ccccc2C)cc1 (stereo in doubt; form 1) [listing 2 of 2 here]
	23400							Cc1ccccc1C(NC(=O)CN1C[C@H](c2ccc3c(c2)OCO3)[C@@H](C(=O)O)[C@@H]1c1ccc(OCCOC(C)C)cc1)c1ccccc1C (stereo in doubt; form 2) [listing 1 of 2 here]
488	222	2.2						COCCOc1ccc([C@H]2[C@H](C(=O)O)[C@@H](c3ccc4c(c3)OCO4)CN2CC(=O)NC(c2ccccc2)C(C)(C)C)cc1 (stereo partly specified)
77400		3.3						Cc1ccccc1C(NC(=O)CN1C[C@H](c2ccc3c(c2)OCO3)[C@@H](C(=O)O)[C@@H]1c1ccc(OCCOC(C)C)cc1)c1ccccc1C (stereo in doubt; form 2) [listing 2 of 2 here]
14300	4320	3.3						CCc1ccccc1C(NC(=O)CN1C[C@H](c2ccc3c(c2)OCO3)[C@@H](C(=O)O)[C@@H]1c1ccc(OCCOC(C)C)cc1)c1ccccc1C (stereo partly specified)
749	123	6.1						CCc1ccccc1C(NC(=O)CN1C[C@H](c2ccc3c(c2)OCO3)[C@@H](C(=O)O)[C@@H]1c1ccc(OC)cc1)c1ccccc1C (stereo partly specified)
122	3.94	31						COc1ccc([C@H]2[C@H](C(=O)O)[C@@H](c3ccc4c(c3)OCO4)CN2CC(=O)NC(c2ccccc2)c2cc(C)ccc2C)cc1 (stereo partly specified)
27000		1.7	2.9	200	2500	0.55	8	COCCOc1ccc([C@H]2[C@H](C(=O)O)[C@@H](c3ccc4c(c3)OCO4)CN2CC(=O)NC(c2ccccc2C)c2ccccc2C)cc1.O=C(O)C(F)(F)F (stereo in doubt; form 2)
100	15.2	6.6						CCc1ccccc1C(NC(=O)CN1C[C@H](c2ccc3c(c2)OCO3)[C@@H](C(=O)O)[C@@H]1c1ccc(OC)cc1)c1ccccc1CC
63.5	18.7	3.4						COc1ccc([C@H]2[C@H](C(=O)O)[C@@H](c3ccc4c(c3)OCO4)CN2CC(=O)NC(c2ccccc2)c2ccccc2C)cc1 (stereo partly specified)
161	146	1.1						COc1ccc([C@H]2[C@H](C(=O)O)[C@@H](c3ccc4c(c3)OCO4)CN2CC(=O)NC(c2ccccc2C)c2ccccc2C)cc1
	27200							Cc1ccccc1C(NC(=O)CN1C[C@H](c2ccc3c(c2)OCO3)[C@@H](C(=O)O)[C@@H]1c1ccc(OCCOC(C)C)cc1)c1ccccc1C (stereo in doubt; form 1)
